ChEMBL document CHEMBL1833920, “Antimalarial activity of imidazo[2,1-a]isoindol-5-ol derivatives and related compounds” (Eur J Med Chem, 2011)

Legend:
Plasmodium falciparum [1] = experiment: Antiplasmodial activity against chloroquine-sensitive Plasmodium falciparum 3D7 infected in human O positive erythrocytes after 48 hrs by SYBR green-I based fluorescence assay; format: functional, organism-based; conditions: 3D7, 48 h
Outline: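 3D7 was cultured at 37 °C, 5% CO₂, in O+ human erythrocytes at 5% hematocrit, in RPMI 1640 with 2% human serum, 0.2% NaHCO₃, 0.5% Albumax II, hypoxanthine and gentamicin. Cultures were sorbitol-synchronized (mostly late rings/early trophozoites). Drugs from DMSO stocks were serially diluted in triplicate wells (final DMSO ≤0.001%) and incubated 48 h. Read-out was SYBR Green I in lysis buffer, 1 h dark RT, ex 485/em 530 nm. EC₅₀ was taken as 50% fluorescence reduction, as the mean of triplicate experiments.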

Plasmodium falciparum [2] = experiment: Ratio of chloroquine IC50 to Compound IC50 for chloroquine-sensitive Plasmodium falciparum 3D7; format: functional
[3] = Intestinal absorption in human; format: ADME, organism-based; conditions: in vivo, read-out: HIA
Mus musculus = experiment: Toxicity in Plasmodium berghei NK65 infected in Swiss mouse assessed as mouse mortality at 50 mg/kg, ip administered 2 hrs postinfection daily for 4 days measured on day 5; format: organism-based; set-up: dose 50 mg/kg, route intraperitoneal; conditions: in vivo
Outline: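 Swiss male mice (20 ± 2 g) were infected on day 0 with 10⁷ parasitized cells and kept in groups of five. Compound was given i.p. at 50 mg/kg/day, starting 2 h after infection on day 0 and continuing through day 3. Untreated (blank) and chloroquine (5 mg/kg/day) groups served as controls.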

Plasmodium berghei [4] = experiment: Antimalarial activity against Plasmodium berghei NK65 infected in Swiss mouse assessed as inhibition of parasitemia at 25 mg/kg, ip administered 2 hrs postinfection daily for 4 days measured on day 5; format: functional; conditions: route intraperitoneal
Outline: (§1)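 Swiss male mice (20 ± 2 g) were infected on day 0 with 10⁷ parasitized cells, in groups of five. Dosing was i.p. at 50 or 25 mg/kg/day from day 0 (2 h post-infection) to day 3. Parasitemia on day 4 was counted from Giemsa-stained tail thin smears (≥9000 RBC, 1000×). Results were compared with untreated and CQ 5 mg/kg/day controls, and % inhibition was calculated relative to untreated parasitemia.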

[5] = Plasma protein binding in human; format: ADME, organism-based
[6] = Cytotoxicity against african green monkey CV1 cells; format: cell-based, CV-1; conditions: chlorocebus aethiops
Plasmodium berghei [7] = experiment: Antimalarial activity against Plasmodium berghei NK65 infected in Swiss mouse assessed as inhibition of parasitemia at 50 mg/kg, ip administered 2 hrs postinfection daily for 4 days measured on day 5; format: functional; conditions: route intraperitoneal; outline: as §1

Structure (SMILES)	IC50 (Plasmodium falciparum [1])	Fa [3]	fraction unbound [5]	Ratio IC50 (Plasmodium falciparum [2])	Activity (Mus musculus)	inhibition in vivo at 25 mg/kg (Plasmodium berghei [4])	CC50 [6]	inhibition in vivo at 50 mg/kg (Plasmodium berghei [7])
COc1ccccc1CC1(O)c2ccccc2C2=NCCN21 (stereo unspecified)	> 35 µM	–	–	<1	–	–	–	–
Oc1ccc(CC2(O)c3ccccc3C3=NCCN32)cc1 (stereo unspecified)	> 35 µM	–	–	<1	–	–	–	–
OC1(Cc2ccc(F)cc2F)c2ccccc2C2=NCCN21 (stereo unspecified)	33.3 µM	–	–	<1	–	–	–	–
OC1(Cc2cc(F)cc(F)c2)c2ccccc2C2=NCCN21 (stereo unspecified)	> 35 µM	–	–	<1	–	–	–	–
Oc1ccc(CC2(O)c3ccccc3C3=NCCN32)cc1Cl (stereo unspecified)	> 35 µM	–	–	<1	–	–	–	–
OC1(Cc2cccs2)c2ccccc2C2=NCCN21 (stereo unspecified)	19.6 µM	–	–	<1	–	–	–	–
CSc1ccc(CC2(O)c3ccccc3-c3nc4ccccc4n32)cc1 (stereo unspecified)	> 27 µM	–	–	<1	–	–	–	–
CSc1ccc(CC2(O)c3ccccc3-c3nc4cc(C)ccc4n32)cc1 (stereo unspecified)	15.6 µM	–	–	<1	–	–	–	–
OC1(Cc2ccc3ccccc3c2)c2ccccc2-c2nc3ccccc3n21 (stereo unspecified)	> 30 µM	–	–	<1	–	–	–	–
OC1(Cc2ccc3ccccc3c2)c2ccccc2C2=NCCN21 (stereo unspecified)	0.06 µM	> 95%	> 0.1	16.7	Toxic	87%	–	–
OC1(Cc2ccccc2Cl)c2ccccc2C2=NCCN21 (stereo unspecified)	15.2 µM	–	–	<1	–	–	–	–
OC1(Cc2ccc(Cl)c(Cl)c2)c2ccccc2C2=NCCN21 (stereo unspecified)	0.3 µM	> 95%	> 0.1	3.3	Toxic	19%	–	–
OC1(Cc2ccc(Cl)cc2)c2ccccc2C2=NCCN21 (stereo unspecified)	–	> 95%	> 0.1	8.3	–	–	> 16 µM	7%
OC1(Cc2cccc3ccccc23)c2ccccc2C2=NCCN21 (stereo unspecified)	16.3 µM	–	–	<1	–	–	> 15 µM	–
COc1ccc(CC2(O)c3ccccc3C3=NCCN32)cc1OC (stereo unspecified)	27.6 µM	–	–	<1	–	–	> 30 µM	–
OC1(Cc2ccccc2)c2ccccc2C2=NCCN21 (stereo unspecified)	37.8 µM	–	–	<1	–	–	–	–

Continued, in another order:

IC50 (Plasmodium falciparum [1])	Fa [3]	fraction unbound [5]	Structure (SMILES)	Ratio IC50 (Plasmodium falciparum [2])	Activity (Mus musculus)	inhibition in vivo at 25 mg/kg (Plasmodium berghei [4])	CC50 [6]	inhibition in vivo at 50 mg/kg (Plasmodium berghei [7])
8.36 µM	–	–	COc1cccc(CC2(O)c3ccccc3C3=NCCN32)c1 (stereo unspecified)	<1	–	–	–	–
6.6 µM	–	–	OC1(Cc2ccsc2)c2ccccc2C2=NCCN21 (stereo unspecified)	<1	–	–	–	–
13.5 µM	–	–	Cn1c(CC2(O)c3ccccc3C3=NCCN32)cc2ccccc21 (stereo unspecified)	<1	–	–	–	–
0.06 µM	> 95%	> 0.1	CSc1ccc(CC2(O)c3ccccc3C3=NCCN32)cc1 (stereo unspecified)	16.7	–	–	> 24 µM	84%
4.2 µM	–	–	OC1(Cc2ccc(F)cc2)c2ccccc2C2=NCCN21 (stereo unspecified)	<1	–	–	–	–
8.8 µM	–	–	OC1(Cc2ccc(Cl)cc2Cl)c2ccccc2C2=NCCN21 (stereo unspecified)	<1	–	–	–	–
0.24 µM	> 95%	> 0.1	COc1ccc(CC2(O)c3ccccc3C3=NCCN32)cc1 (stereo unspecified)	4.2	–	–	–	23%
2.2 µM	> 95%	> 0.1	OC1(Cc2ccc3c(c2)OCO3)c2ccccc2C2=NCCN21 (stereo unspecified)	<1	–	–	> 32 µM	53%
1.49 µM	> 95%	> 0.1	COc1cc(CC2(O)c3ccccc3C3=NCCN32)cc(OC)c1OC (stereo unspecified)	<1	–	–	–	< 5%
13.9 µM	–	–	CSc1ccc(C=C2c3ccccc3C(=O)N2c2cc(Cl)ccc2N)cc1 (mixture of isomers)	<1	–	–	–	–
10 µM	–	–	Nc1ccc(Cl)cc1N1C(=O)c2ccccc2C1=Cc1ccc2ccccc2c1 (mixture of isomers)	<1	–	–	–	–
